TRPC4 inh = inhibitors of mouse TRPC4 channel; B-score at 10 µM; Q9QUQ5; HEK293 TRPC4beta/mu-opioid, DAMGO-evoked Fluo4 calcium flux; active compounds read low; hit rate 0.39% among 300,000;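 active = B-score over 3 SD under the library average, no early fluorescence shift, positive overall ratio signal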
Target sequence (Q9QUQ5 whole entry, looked up): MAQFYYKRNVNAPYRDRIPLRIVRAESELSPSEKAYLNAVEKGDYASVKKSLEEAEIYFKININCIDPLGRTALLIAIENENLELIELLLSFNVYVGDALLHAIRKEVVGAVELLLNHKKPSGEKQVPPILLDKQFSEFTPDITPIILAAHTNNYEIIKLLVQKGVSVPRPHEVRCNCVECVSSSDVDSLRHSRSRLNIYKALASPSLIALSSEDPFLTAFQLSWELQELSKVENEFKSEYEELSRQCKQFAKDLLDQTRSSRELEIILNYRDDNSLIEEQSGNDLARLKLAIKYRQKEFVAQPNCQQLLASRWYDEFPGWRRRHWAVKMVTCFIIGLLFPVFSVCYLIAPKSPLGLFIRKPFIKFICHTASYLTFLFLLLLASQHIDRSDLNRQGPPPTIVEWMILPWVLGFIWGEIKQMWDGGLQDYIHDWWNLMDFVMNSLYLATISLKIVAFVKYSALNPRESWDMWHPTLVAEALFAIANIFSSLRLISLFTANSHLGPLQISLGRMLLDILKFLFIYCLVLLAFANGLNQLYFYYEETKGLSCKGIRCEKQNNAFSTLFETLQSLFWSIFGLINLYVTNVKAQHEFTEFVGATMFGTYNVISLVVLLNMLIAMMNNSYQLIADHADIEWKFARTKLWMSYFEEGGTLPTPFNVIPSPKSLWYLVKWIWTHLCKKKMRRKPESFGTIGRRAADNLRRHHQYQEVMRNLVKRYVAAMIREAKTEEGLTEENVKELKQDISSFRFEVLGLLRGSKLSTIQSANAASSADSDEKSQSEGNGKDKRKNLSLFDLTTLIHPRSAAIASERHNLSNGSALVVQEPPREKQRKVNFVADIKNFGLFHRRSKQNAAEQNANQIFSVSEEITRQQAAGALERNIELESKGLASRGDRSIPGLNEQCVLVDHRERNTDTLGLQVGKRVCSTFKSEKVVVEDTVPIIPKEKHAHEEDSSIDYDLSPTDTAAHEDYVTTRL
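Assay system: HEK293 cells with stable TRPC4beta plus mu-opioid receptor expression; Probe or stimulus: DAMGO in two steps, submaximal then maximal; Dosing: single-point compound dosing; Measured by: Fluo4 calcium-dye fluorescence, kinetic read; Read-out basis: B score from integrated Fluo4 fluorescence ratio.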
TRPC6 inhibitor = inhibitors of mouse TRPC6 channel. Q61143. HEK293-TRPC6, membrane potential dye, ACh-evoked depolarization; active compounds read low. B-score at 10 µM. hit rate 1.1% among 310,000;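 active = B-score under library mean minus 3 SD, initial fluorescence not abnormally high, positive integrated signal ratio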;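 note: B-score derived from integrated fluorescence ratio over the kinetic read; more negative B-score means stronger inhibition of depolarization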
TRPC6 act = activators of mouse TRPC6 channel | hit rate 0.13% among 310,000 | Q61143 | AID 2550 | HEK293-TRPC6 membrane potential dye fluorescence; active compounds read high | B-score at 10 µM;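 active = B-score of the integrated fluorescence ratio above library mean plus 3 SD, and starting fluorescence ratio within library mean plus 5 SD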;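 note: higher score means more depolarization so channel activation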
TRPC4 act = activators of mouse TRPC4 channel; Q9QUQ5; HEK293 TRPC4beta/mu-opioid, Fluo4 calcium fluorescence; active compounds read high; B-score at 10 µM; hit rate 0.49% among 310,000; AID 2237;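 active = B-score above 5 SD of library B-scores, and initial fluorescence ratio not above library mean plus 5 SD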;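 note: positive B-score marks a calcium rise read as TRPC4 activation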
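Technique: kinetic Fluo4 calcium fluorescence; Test system: TRPC4beta and mu-opioid receptor HEK293 stable cells; Measure: B-scored integrated calcium fluorescence ratio; Benchmarks: low control buffer alone, high control maximal DAMGO; Schedule: 45 min room-temperature Fluo4 loading, 110 s read.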
TRPC4 potent = allosteric potentiators of mouse TRPC4 channel. B-score at 10 µM. Q9QUQ5. HEK293 TRPC4beta/mu-opioid, DAMGO EC20, Fluo-4 Ca2+ flux; active compounds read high. AID 2227. hit rate 0.42% among 310,000;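 active = B-score of calcium response area above 5 SD of library B-scores, with initial fluorescence ratio within 5 SD of library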;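 note: B-score of integrated fluorescence ratio over time as area under calcium response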
TRPC4 sel inh 2 = second selectivity test of TRPC6 inhibitors: effect on mouse TRPC4; shares compounds with TRPC6 inhibitor; HEK293 TRPC4/MOR, membrane potential dye fluorescence; channel activated by saturating DAMGO dose; inhibition, % at 10 µM; hit rate 42% among 920; AID 2776;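 active = compounds whose fluorescence signal differed from control wells by over 3 SD, either direction, in both duplicate plates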
TRPC4 spec = mouse TRPC4 off-target activity of TRPC6 inhibitors | shares compounds with TRPC6 inhibitor | HEK293 TRPC4/mu-opioid, membrane potential fluorescence | activity change, negative = inhibition, % at 10 µM | hit rate 61% among 920 | AID 2777;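 active = rise or fall in signal beyond 3 SD of buffer-only wells in both replicate plates, either sign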;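 note: integrated kinetic ratio of fluorescence range over baseline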
HEK293 MPD ctr 2-1 = second counter-screen for TRPC6 inhibitors: parental HEK293 cells; hit rate 31% among 920; shares compounds with TRPC6 inhibitor; signal change vs control, % at 10 µM; AID 2779; parental HEK293 membrane potential dye fluorescence; maximal acetylcholine challenge after compound addition;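 active = membrane potential signal moving either way by over 3 SD of the maximum-effect control, in both duplicate plates, meaning non-specific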
HEK293 MPD ctr-1 = counter-screen for TRPC6 inhibitors: effect in parental HEK293 cells; shares compounds with TRPC6 inhibitor; parental HEK293 membrane potential dye fluorescence; membrane potential signal change, % at 10 µM; hit rate 60% among 920; AID 2780;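 active = membrane potential signal shifting up or down by more than 3 SD of buffer-only wells, on both duplicate plates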
HEK293 MPD ctr-2 = counter-screen for TRPC6 modulators: effect in parental HEK293 cells | membrane potential dye fluorescence | AID 488924 | hit rate 51% among 2,400 | shares compounds with TRPC6 inhibitor | membrane potential signal change, % at 10 µM;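 active = membrane potential signal moves up or down beyond 5 SD from buffer-only wells, on both duplicate plates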
HEK293 MPD ctr 2-2 = second counter-screen for TRPC6 modulators: effect in parental HEK293 cells. shares compounds with TRPC6 inhibitor. membrane potential dye fluorescence; after compound, maximal acetylcholine stimulation. inhibition, % at 10 µM. hit rate 14% among 2,400. AID 488926;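 active = membrane potential signal drops by more than 5 SD from the mean control signal, in both duplicate plates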;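 note: plate controls were acetylcholine ECmax control wells for no effect and buffer only wells for full effect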
TRPC4/MOR mod = selectivity of TRPC6 modulators against mouse TRPC4. shares compounds with TRPC6 inhibitor. HEK293 TRPC4/mu-opioid, membrane potential fluorescence. percent change from control (negative = decrease, positive = increase), % at 10 µM. hit rate 69% among 2,400. AID 488927;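 active = membrane potential signal moved up or down beyond 5 SD of buffer control wells, in both duplicate plates, actives on both sides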;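 note: plate controls were assay buffer wells for no effect and DAMGO maximal-effect wells for full effect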
TRPC4/MOR inh 2 = second selectivity test of TRPC6 modulators against mouse TRPC4. hit rate 55% among 2,400. AID 488928. shares compounds with TRPC6 inhibitor. HEK293 TRPC4/mu-opioid, membrane potential dye fluorescence; stimulated with maximal-effect DAMGO. inhibition, % at 10 µM;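 active = drop in membrane potential signal beyond 5 SD of the control wells in both duplicate plates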;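 note: TRPC4 counter screen for TRPC6 hits run under conditions tuned for TRPC6 not TRPC4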
TRPC6 block conf = confirmation of mouse TRPC6 inhibitors; shares compounds with TRPC6 inhibitor; HEK293-TRPC6, membrane potential dye, ACh-evoked depolarization; inhibition, % at 10 µM; hit rate 43% among 3,300;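 active = fluorescence ratio falls more than 5 SD below the full-stimulation control mean, in both duplicate runs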;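 note: integrated fluorescence ratio of peak minus minimum over baseline after agonist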
TRPC6 act conf = mouse TRPC6 activator confirmation; shares compounds with TRPC6 inhibitor; HEK293-TRPC6 membrane potential dye fluorescence, FDSS; activation, % at 10 µM; hit rate 11% among 2,800; AID 488961;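 active = ratio signal rise beyond 5 SD above unstimulated control wells' mean, seen in both duplicate runs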;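 note: plate controls were buffer EC0 wells for no effect and acetylcholine ECmax response for full effect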
Active calls of the source: *; i = inactive; · = not tested or not shown. The list is not random: actives were taken first. Their share in the collection is about 2.3%.

SMILES	TRPC4 inh	TRPC6 inhibitor	TRPC6 act	TRPC4 act	TRPC4 potent	HEK293 MPD ctr-2	HEK293 MPD ctr 2-2	TRPC4/MOR mod	TRPC4/MOR inh 2	TRPC6 block conf	TRPC6 act conf	others
O=C(NC1CCOC1)c1ccc(OC2CCN(CCc3ccccc3)CC2)cc1 (configuration not stated)	i	i	i	i	i	·	·	·	·	·	·
CCN(CC)CCN(C(=O)c1ccc2c(c1)OCCO2)c1nc2cc3c(cc2s1)OCO3	i	-5.8*	i	i	i	i	i	-23%*	84%*	50%*	i
N#CC(C#N)=C/C=C(\Nc1ccc(Cl)cc1)c1ccc(Cl)cc1	i	-5.2*	i	i	i	i	i	i	38%*	i	i
COCCn1c(SCC(=O)N(C(C)C)C(C)C)nnc1-c1cc2ccccc2cc1O	i	-5.1*	i	i	i	i	i	i	i	42%*	·
CCN1C(=O)/C(=C/C=C2/Sc3ccccc3N2CCO)SC1=S	i	i	i	i	i	·	·	·	·	·	·
O=C(c1ccccc1)N1CCN(Cc2ccccc2C(F)(F)F)CC1	i	i	12*	i	i	i	i	18%*	i	·	134%*
CSC1=NC(NCCCO)c2c(sc3c2CC(C)(C)OC3)N1 (configuration not stated)	i	i	i	i	i	·	·	·	·	·	·
Cc1c(Br)c(C(F)(F)F)nn1CC(=O)NCc1ccccc1	i	i	i	i	i	·	·	·	·	·	·
Cc1nn(-c2ccccc2)c(C)c1NC(=O)COc1ccc([N+](=O)[O-])cc1	i	i	i	i	i	·	·	·	·	·	·
Cc1cc(C[n+]2ncsc2N)c2ncccc2c1	i	i	i	i	i	·	·	·	·	·	·
Cc1cccc2c(=O)cc(C)n(CC(=O)N3CCCCC3)c12	i	-6.2*	i	i	i	-260%*	i	-46%*	28%*	i	i
O=C(CSc1nnc(NC(=O)c2ccccc2F)s1)NC1CC1	i	i	i	i	i	·	·	·	·	·	·
Cc1cc(=O)oc2cc(OCC(=O)N3CCN(C(=O)c4ccco4)CC3)ccc12	i	-5.5*	i	i	i	i	i	i	i	i	i
CC1=CC(C)(C)N(C(=O)CNC2CCCC2)c2cc(C)ccc21	i	-6.4*	i	i	i	125%*	i	31%*	45%*	54%*	·
CN(C)CCCN1C(=O)c2cccc3c(Br)ccc(c23)C1=O	i	-9.6*	i	i	i	i	87%*	-32%*	80%*	80%*	i
COc1ccc2cc3[n+](cc2c1OC)CCc1cc2c(cc1-3)OCO2	i	-5.2*	i	i	i	i	110%*	i	i	i	i
CC1CCCN(C(=O)C(Cc2ccccc2)n2cccc2)C1 (configuration not stated)	i	i	i	i	i	·	·	·	·	·	·
C[n+]1ccccc1COc1ccc(C(C)(C)C)cc1	i	-5.1*	i	i	i	i	i	i	i	i	i
Cc1ccccc1N(CC(=O)N/N=C/c1ccc(Cl)cc1)C(=O)c1ccccc1	i	i	i	i	i	·	·	·	·	·	·
CC1CCN(CC(C)CNC(=O)c2cc(-c3ccccn3)nc3ccccc23)CC1 (configuration not stated)	i	-8.6*	i	i	i	·	·	·	·	i	i	TRPC4 sel inh 2=70%*;TRPC4 spec=i;HEK293 MPD ctr 2-1=208%*;HEK293 MPD ctr-1=i
O=C1C(=O)c2c(C(=O)c3ccccc3)coc2-c2ccccc21	i	-6.2*	i	i	i	-80%*	i	-18%*	72%*	60%*	i
CC1CCCN(S(=O)(=O)c2ccc(NC(=O)CNC3CCCC3)cc2)C1 (configuration not stated)	i	-6.7*	i	i	i	·	·	·	·	i	i	TRPC4 sel inh 2=54%*;TRPC4 spec=i;HEK293 MPD ctr 2-1=i;HEK293 MPD ctr-1=3.2%*
O=C(NCCCn1ccnc1)c1cccc(Cl)c1	i	i	i	i	i	·	·	·	·	·	·
O=C(Nc1ccc2c(c1)OCCO2)c1ccc(NC(=O)C2CCCO2)cc1 (configuration not stated)	i	-5.2*	i	i	i	i	i	i	i	i	i
CCC(C)N(CCNC(=O)CC1Oc2ccccc2NC1=O)C1CCCCC1 (configuration not stated)	i	-8*	i	i	i	·	·	·	·	60%*	·	TRPC4 sel inh 2=i;TRPC4 spec=19%*;HEK293 MPD ctr 2-1=i;HEK293 MPD ctr-1=11%*
COCc1c(C#N)c(NCCc2ccc(F)cc2)nc(C)c1[N+](=O)[O-]	i	-8*	i	i	i	·	·	·	·	i	i	TRPC4 sel inh 2=i;TRPC4 spec=i;HEK293 MPD ctr 2-1=i;HEK293 MPD ctr-1=i
O=C(CN1CCC(n2nnc3cc(F)ccc32)CC1)NNC(=O)c1ccccc1	i	i	i	i	i	·	·	·	·	·	·
N=c1sccn1CC(=O)Nc1ccc(Cl)cc1[N+](=O)[O-]	i	i	i	i	i	·	·	·	·	·	·
Nc1c(C(=O)c2ccc(Cl)cc2)sc2nsc(SCCN3CCOCC3)c12	i	i	i	i	i	·	·	·	·	·	·

Screens deposited in PubChem BioAssay by Johns Hopkins Ion Channel Center.
